Measured values reported in ChEMBL document CHEMBL4304834, “3-Amino-chromanes and Tetrahydroquinolines as Selective 5-HT2B, 5-HT7, or σ1 Receptor Ligands” (ACS Med Chem Lett, 2019).
Active and inactive are the calls of the source. No cut-off for these calls is given here.

Key:
[1] = target: Sodium-dependent noradrenaline transporter (Homo sapiens, UniProt P23975); experiment: Displacement of [3H]-Nisoxetine from human recombinant NET receptor expressed in stable HEK cells at 10 uM after 90 mins by microbeta scintillation counting method relative to control; format: cell-based
Chain of Sodium-dependent noradrenaline transporter (P23975 whole entry): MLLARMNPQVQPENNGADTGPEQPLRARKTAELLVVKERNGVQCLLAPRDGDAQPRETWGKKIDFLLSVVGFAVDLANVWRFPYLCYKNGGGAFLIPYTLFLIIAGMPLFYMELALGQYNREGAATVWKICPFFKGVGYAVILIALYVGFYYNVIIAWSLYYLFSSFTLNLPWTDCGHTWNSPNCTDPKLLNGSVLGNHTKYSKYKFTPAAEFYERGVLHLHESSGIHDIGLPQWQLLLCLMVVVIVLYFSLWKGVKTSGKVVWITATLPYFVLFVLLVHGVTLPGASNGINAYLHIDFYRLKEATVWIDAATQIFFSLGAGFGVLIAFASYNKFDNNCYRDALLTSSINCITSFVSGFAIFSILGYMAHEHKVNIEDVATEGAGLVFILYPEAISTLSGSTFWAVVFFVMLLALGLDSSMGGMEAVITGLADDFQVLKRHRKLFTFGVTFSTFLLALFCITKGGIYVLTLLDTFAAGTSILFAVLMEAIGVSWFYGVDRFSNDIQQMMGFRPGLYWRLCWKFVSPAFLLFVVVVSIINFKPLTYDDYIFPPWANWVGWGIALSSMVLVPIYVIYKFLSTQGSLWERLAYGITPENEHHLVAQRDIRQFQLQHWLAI
How it was run: (§1)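 Radioligand binding run by the NIMH Psychoactive Drug Screening Program. […] Otherwise Ki comes from sigmoidal curve fits of triplicate measurements in a single experiment, or is averaged over repeated experiments each run in triplicate.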

[2] = species: Homo sapiens; experiment: Selectivity index, ratio of Ki for human recombinant 5-HT2B receptor to Ki for human recombinant sigma1 receptor
[3] = species: Homo sapiens; experiment: Selectivity index, ratio of Ki for human recombinant sigma2 receptor to Ki for human recombinant sigma1 receptor
How it was run: (§2)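 Both Ki values in each ratio come from NIMH Psychoactive Drug Screening Program radioligand binding. […] Other targets were given full binding curves, measured in triplicate, and Ki was taken from a sigmoidal curve fit. Some values were repeated in duplicate or triplicate independent experiments.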

[4] = species: Homo sapiens; experiment: Selectivity index, ratio of Ki for human recombinant 5-HT3 receptor to Ki for human recombinant sigma1 receptor
[5] = species: Homo sapiens; experiment: Selectivity index, ratio of Ki for human recombinant adrenergic Alpha1B receptor to Ki for human recombinant sigma1 receptor; how it was run: as §2
[6] = species: Homo sapiens; experiment: Selectivity index, ratio of Ki for human recombinant adrenergic Beta2 receptor to Ki for human recombinant sigma1 receptor; how it was run: as §2
[7] = species: Homo sapiens; experiment: Selectivity index, ratio of Ki for human recombinant adrenergic Beta3 receptor to Ki for human recombinant sigma1 receptor; how it was run: as §2
[8] = species: Homo sapiens; experiment: Selectivity index, ratio of Ki for human recombinant dopamine D2 receptor to Ki for human recombinant sigma1 receptor; how it was run: as §2
[9] = species: Homo sapiens; experiment: Selectivity index, ratio of Ki for human recombinant dopamine D3 receptor to Ki for human recombinant sigma1 receptor; how it was run: as §2
[10] = species: Homo sapiens; experiment: Selectivity index, ratio of Ki for human recombinant dopamine D5 receptor to Ki for human recombinant sigma1 receptor; how it was run: as §2
[11] = species: Homo sapiens; experiment: Selectivity index, ratio of Ki for human recombinant DAT receptor to Ki for human recombinant sigma1 receptor
[12] = Selectivity index, ratio of Ki for rat brain GABAA receptor to Ki for human recombinant sigma1 receptor; how it was run: as §2
[13] = species: Homo sapiens; experiment: Selectivity index, ratio of Ki for human recombinant Muscarinic acetylcholine M1 receptor to Ki for human recombinant sigma1 receptor; how it was run: as §2
[14] = species: Homo sapiens; experiment: Selectivity index, ratio of Ki for human recombinant Muscarinic acetylcholine M3 receptor to Ki for human recombinant sigma1 receptor; how it was run: as §2
[15] = species: Homo sapiens; experiment: Selectivity index, ratio of Ki for human recombinant Muscarinic acetylcholine M5 receptor to Ki for human recombinant sigma1 receptor; how it was run: as §2
[16] = species: Homo sapiens; experiment: Selectivity index, ratio of Ki for human recombinant NET receptor to Ki for human recombinant sigma1 receptor; how it was run: as §2
[17] = species: Homo sapiens; experiment: Selectivity index, ratio of Ki for human recombinant KOR receptor to Ki for human recombinant sigma1 receptor; how it was run: as §2
[18] = species: Homo sapiens; experiment: Selectivity index, ratio of Ki for human recombinant MOR receptor to Ki for human recombinant sigma1 receptor; how it was run: as §2
[19] = Selectivity index, ratio of Ki for rat brain PBR receptor to Ki for human recombinant sigma1 receptor; how it was run: as §2
[20] = test system: 661W; experiment: Cytotoxicity against mouse 661W cells at 200 uM after 24 hrs by MTT assay; format: cell-based
How it was run: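 661W cells treated 24 h with test agent at 10, 30, 100 and 200 μM. Viability is measured by MTT and compared with nontreated cells.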

[21] = test system: 661W; experiment: Cytoprotective activity in mouse 661W cells assessed as inhibition of t-BHP induced oxidative stress by measuring in cell viability at 30 uM in presence of 10 uM of […] preincubated for 30 mins followed by compound addition and measured after 24 hrs by MTT assay; format: functional, cell-based
How it was run: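 Same 661W oxidative-stress setup: 55 μM tBHP for 24 h with test agent at 30 μM, plus the σ1 antagonist BD1063 at 10 μM. Viability is read by MTT.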

[22] = test system: 661W; experiment: Cytoprotective activity in mouse 661W cells assessed as reduction in tBHP-induced ROS level at 10 to 30 uM after 2 hrs by […] fluorescent microscopic analysis; format: functional, cell-based
How it was run: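 661W cells seeded on coverslips for 18 h, then exposed 2 h to 55 μM tBHP with or without test agent or (+)-pentazocine. ROS are detected with CellROX green dye by epifluorescence, with DAPI marking nuclei. Fluorescence intensity is quantified as mean ± SD from three independent experiments, each run in duplicate.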

[23] = target: 5-hydroxytryptamine receptor 5A (Homo sapiens, UniProt P47898); experiment: Displacement of [3H]-LSD from human recombinant 5-HT5A receptor expressed in Flp-In CHO cells at 10 uM after 90 mins by microbeta scintillation counting method relative to control; format: cell-based; how it was run: as §1
Chain of 5-hydroxytryptamine receptor 5A (P47898 whole entry): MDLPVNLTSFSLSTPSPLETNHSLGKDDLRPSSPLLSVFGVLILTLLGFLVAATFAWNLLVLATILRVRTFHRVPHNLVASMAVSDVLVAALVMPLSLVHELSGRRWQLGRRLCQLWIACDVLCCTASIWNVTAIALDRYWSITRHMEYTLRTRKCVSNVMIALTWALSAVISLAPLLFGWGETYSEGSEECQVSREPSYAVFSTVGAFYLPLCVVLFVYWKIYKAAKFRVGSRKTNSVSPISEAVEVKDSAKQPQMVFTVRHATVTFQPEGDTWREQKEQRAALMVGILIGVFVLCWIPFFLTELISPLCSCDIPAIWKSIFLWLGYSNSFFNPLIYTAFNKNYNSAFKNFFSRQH

[24] = target: Alpha-2A adrenergic receptor (Homo sapiens) (UniProt P08913); experiment: Displacement of [3H]-Rauwolscine from human recombinant adrenergic Alpha2A receptor expressed in stable MDCK cells at 10 uM after 90 mins by microbeta scintillation counting method relative to control; format: cell-based
Chain of Alpha-2A adrenergic receptor (Homo sapiens) (P08913 whole entry): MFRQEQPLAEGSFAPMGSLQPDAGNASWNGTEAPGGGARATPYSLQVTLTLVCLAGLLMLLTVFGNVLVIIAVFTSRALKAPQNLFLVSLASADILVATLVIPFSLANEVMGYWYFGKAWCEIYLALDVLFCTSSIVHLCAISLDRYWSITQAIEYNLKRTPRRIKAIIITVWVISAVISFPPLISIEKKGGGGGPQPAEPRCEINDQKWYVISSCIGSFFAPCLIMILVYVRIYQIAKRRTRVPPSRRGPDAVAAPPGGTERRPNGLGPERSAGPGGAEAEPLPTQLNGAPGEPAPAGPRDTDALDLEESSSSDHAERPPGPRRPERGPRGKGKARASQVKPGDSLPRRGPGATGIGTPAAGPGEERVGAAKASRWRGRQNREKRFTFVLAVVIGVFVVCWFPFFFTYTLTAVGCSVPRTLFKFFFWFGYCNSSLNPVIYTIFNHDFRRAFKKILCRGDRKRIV

[25] = species: Rattus norvegicus; experiment: Displacement of [3H]-Flunitrazepam from BZP receptor in rat brain at 10 uM after 90 mins by microbeta scintillation counting method; format: tissue-based; how it was run: as §1

COc1cc(OC)c2c(c1)OC[C@@]1(C)NCC[C@@H]21 (racemic)
inhibition [1]: < 50% | Ratio Ki [2]: > 5 | Ratio Ki [3]: > 200 | Ratio Ki [4]: > 20 | Ratio Ki [5]: > 20 | Ratio Ki [6]: > 20 | Ratio Ki [7]: > 20 | Ratio Ki [8]: > 20 | Ratio Ki [9]: > 20 | Ratio Ki [10]: > 20 | Ratio Ki [11]: > 20 | Ratio Ki [12]: > 20 | Ratio Ki [13]: > 20 | Ratio Ki [14]: > 20 | Ratio Ki [15]: > 20 | Ratio Ki [16]: > 20 | Ratio Ki [17]: > 20 | Ratio Ki [18]: > 20 | Ratio Ki [19]: > 20 | Activity [20]: Non-Toxic | Activity [21]: inactive | inhibition [22]: Active

CC[C@H]1c2cc(C)ccc2OC[C@@]1(C)N (racemic)
inhibition [23]: < 50% | inhibition [24]: < 50% | inhibition [25]: < 50%
